Published values of several laboratories.
Protocols differ between the studies behind these lines.
Target: Serine/threonine-protein kinase Nek10 (NEK10, Homo sapiens, UniProt Q6ZWH5)
Sequence (Q6ZWH5 1-1172, as in one of the studies): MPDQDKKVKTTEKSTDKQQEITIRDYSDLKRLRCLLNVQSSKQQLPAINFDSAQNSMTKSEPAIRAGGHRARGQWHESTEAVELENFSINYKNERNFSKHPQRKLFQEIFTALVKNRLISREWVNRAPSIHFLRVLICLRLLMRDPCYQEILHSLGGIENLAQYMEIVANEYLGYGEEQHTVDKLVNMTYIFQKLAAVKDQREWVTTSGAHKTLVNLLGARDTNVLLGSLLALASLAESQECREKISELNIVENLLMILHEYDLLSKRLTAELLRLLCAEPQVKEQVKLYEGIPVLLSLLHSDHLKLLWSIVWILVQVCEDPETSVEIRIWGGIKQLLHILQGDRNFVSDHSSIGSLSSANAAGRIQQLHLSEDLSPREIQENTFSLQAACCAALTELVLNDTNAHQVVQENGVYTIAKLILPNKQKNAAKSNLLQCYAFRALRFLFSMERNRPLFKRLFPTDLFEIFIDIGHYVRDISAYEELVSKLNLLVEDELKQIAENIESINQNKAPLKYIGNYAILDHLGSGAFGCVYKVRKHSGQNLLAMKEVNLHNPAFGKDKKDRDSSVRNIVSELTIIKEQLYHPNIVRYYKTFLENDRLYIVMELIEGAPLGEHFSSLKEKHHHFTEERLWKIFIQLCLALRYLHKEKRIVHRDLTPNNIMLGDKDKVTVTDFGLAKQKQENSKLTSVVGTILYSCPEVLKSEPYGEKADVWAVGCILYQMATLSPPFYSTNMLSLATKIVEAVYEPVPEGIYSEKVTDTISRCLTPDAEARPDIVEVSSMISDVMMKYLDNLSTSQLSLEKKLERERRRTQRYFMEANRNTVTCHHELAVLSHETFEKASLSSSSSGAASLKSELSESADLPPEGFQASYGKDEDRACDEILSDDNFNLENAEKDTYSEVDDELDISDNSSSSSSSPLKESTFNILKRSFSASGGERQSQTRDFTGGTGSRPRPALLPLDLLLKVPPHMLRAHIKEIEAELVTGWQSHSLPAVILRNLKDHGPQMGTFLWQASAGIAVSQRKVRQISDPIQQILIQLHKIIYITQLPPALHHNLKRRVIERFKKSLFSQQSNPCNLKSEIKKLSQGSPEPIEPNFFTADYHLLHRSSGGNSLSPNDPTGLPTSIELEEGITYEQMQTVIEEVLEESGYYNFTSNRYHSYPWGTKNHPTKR

Compound	test	conditions	remaining binding [%]
c1cnn2ncc(-c3ccnc(N4CCC45COC5)n3)c2c1	binding	1 µM	98
Cc1c[nH]c2nccc(Oc3c(F)cc(Nc4cc(Cl)nc(N)n4)cc3F)c12	cell-free assay, competition with immobilised ligand	0.1 µM	75
Cc1cnc(Nc2ccc(C(=O)N3CCC(N4CCCC4)CC3)cc2)nc1-c1cc2ccccc2s1	binding, competition with immobilised ligand	1 µM	71
COc1cccc(CNC(=O)c2nc3scc(COCc4ccc(C(=O)O)cc4)c3c(=O)[nH]2)c1	cell-free assay, competition with immobilised ligand	1 µM	61.7
CN(C)c1nccc(-c2cnn3ncccc23)n1	binding	1 µM	100
O=C(NCCCN1CCOCC1)c1ccc(Nc2nccc(-c3cc4ccccc4s3)n2)cc1	binding, competition with immobilised ligand	1 µM	59
C[C@@H](c1ccc(-n2cnc3c(N)ncnc32)cc1)N1CCc2nn(C)c(Cc3ccccc3)c2C1=O	binding, competition with immobilised ligand	0.1 µM	80
O=C(NCCCN1CCOCC1)c1ccc(Nc2ncc(Cl)c(-c3ccc(Cl)s3)n2)cc1	binding, competition with immobilised ligand	1 µM	48
CNC(=O)[C@@H]1CC[C@@H](n2c(-c3ccc4cnccc4c3)nc3ccc(C(=O)NCc4cccc(C(N)=O)c4)cc32)C1	binding, competition with immobilised ligand	1 µM	92
O=C(Nc1cccnn1)N1CCC(=Cc2cccc(Oc3ccc(C(F)(F)F)cn3)c2)CC1	cell-free assay, competition with immobilised ligand	1 µM	100
FC(F)(F)Oc1cccc(-c2cnc3ccc(-c4ccncc4)nn23)c1	cell-free assay, competition with immobilised ligand	5 µM	28
COc1ncc2cc3ccccc3nc2c1C#N	cell-free assay, competition with immobilised ligand	5 µM	98
COc1cnc(Nc2cccc(S(N)(=O)=O)c2)nc1N1CCN(c2ccccc2)CC1	binding, competition with immobilised ligand	1 µM	69
CN(C)c1ncnc(-c2ccc3nc(Nc4cc(CN5CCN(C(=O)CC(F)(F)F)CC5)ccn4)[nH]c3c2)c1Cl	cell-free assay, competition with immobilised ligand	1 µM	72
CN(CCCC(F)(F)F)c1nccc(-c2cnn3ncccc23)n1	binding	1 µM	90
O=C(NCC1CCOCC1)c1n[nH]cc1NC(=O)c1c(F)cccc1F	binding, competition with immobilised ligand	1 µM	72
C[C@H]1CCN(c2nccc(-c3cnn4ncccc34)n2)C1	binding	1 µM	91
CS(=O)(=O)N1CCCC(NC(=O)[C@H](CCC2CCCCC2)NC(=O)c2ccc(CNC(=O)c3cnc4ccccn34)cc2)C1 (stereo partly drawn)	cell-free assay, competition with immobilised ligand	0.1 µM	100
